Only some compounds are listed: those with a hit (about 6.8% of all), similar ones and a draw of the others.
PHOSPHO1 block = PHOSPHO1 (human) inhibition; 290,000 tested, 1.1% active; Q8TCT1; inhibition, % at 13.3 µM; recombinant PHOSPHO1, absorbance phosphatase assay; AID 1565; in the data active = inhibition above about 60%
Target sequence (Q8TCT1 whole entry, looked up): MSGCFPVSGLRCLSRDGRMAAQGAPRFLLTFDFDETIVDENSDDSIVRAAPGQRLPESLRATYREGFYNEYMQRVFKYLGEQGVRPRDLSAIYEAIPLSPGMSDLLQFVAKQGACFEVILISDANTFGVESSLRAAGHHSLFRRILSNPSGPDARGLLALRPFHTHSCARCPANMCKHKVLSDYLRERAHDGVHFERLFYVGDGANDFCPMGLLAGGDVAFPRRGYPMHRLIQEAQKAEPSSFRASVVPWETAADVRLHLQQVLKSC
HSF-1 act = increases HSF-1 driven luciferase reporter signal | 300,000 tested, 1.7% active | activation, % at 9 µM | NIH3T3-HGL HSF-1 luciferase reporter, MG132, 8 h; 100% = twice DMSO control signal;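 active = mean replicate activation of at least 50% with a set share of replicates each reaching 50%; inconclusive = only one of those two conditions met; inactive = mean below 50% and too few replicates reaching it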;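 note: 0% = median of the neutral control wells and 100% = twice that signal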
HCV core dimer = HCV core protein dimerization inhibition. inhibition, % at 5 µM. TR-FRET GST/Flag-core106 dimerization, 1536-well. 300,000 tested, 0.33% active;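 active = inhibition above the mean of all tested compounds plus 3 SD, set per screening campaign, cut at about 45% in these data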
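Material: Tagged HCV core106 pair (GST and Flag) | Amount: GST-core106 13.5 nM, Flag-core106 17 nM | Medium: KF-containing HEPES buffer, pH 7.45, DTT, CHAPS, BSA | Reagent: Eu donor and XL665 acceptor anti-tag antibodies | Schedule: 4 h at 22.5 °C | Technique: Time-resolved FRET, ex 340 nm, em 617 and 671 nm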
HSF1 inhib = HSF1 inhibition; NIH3T3-HGL HSE-luciferase, MG132-induced, luminescence 8 h; active compounds read low; activity change, negative = inhibition, % at 7.5 µM (by protocol); 300,000 tested, 0.77% active;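 active = more than half of replicate wells show activity change below -50%, luminescence cut by over half; inconclusive = some wells, but at most half, below -50%; inactive = no replicate well below -50%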;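 note: luciferase reports HSF-1 transcriptional activity via heat shock element; 0% = median of DMSO wells and -100% = zero luminescence signal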
AI-2 QS mod = modulates the Vibrio harveyi AI-2 quorum sensing system; 300,000 tested, 0.4% active; activity change, % at 7.5 µM; Vibrio harveyi JMH597 AI-2 luminescence/OD600 ratio, 9 h; active compounds read low; strain lacks LuxN and CqsS sensors; 0 = neutral-control median; in the data active = activity change below about -75%, passing the limit was not always enough; inconclusive = no clear call, values can overlap the other calls;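 note: luminescence divided by OD600 gain over 9 h not by final OD600 alone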
ALR inh = blocks human ALR sulfhydryl oxidase activity; P55789; purified ALR, DTT oxidation, H2O2 HRP-luminol luminescence; inhibition, % (concentration not given with the values); 290,000 tested, 3.8% active; AID 485317;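 active = mean replicate inhibition above about 79%, with every replicate also reaching it, limit read from the data; inconclusive = only one of the two criteria met; inactive = mean below limit and not every replicate reaching it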
Target sequence (P55789 whole entry, looked up): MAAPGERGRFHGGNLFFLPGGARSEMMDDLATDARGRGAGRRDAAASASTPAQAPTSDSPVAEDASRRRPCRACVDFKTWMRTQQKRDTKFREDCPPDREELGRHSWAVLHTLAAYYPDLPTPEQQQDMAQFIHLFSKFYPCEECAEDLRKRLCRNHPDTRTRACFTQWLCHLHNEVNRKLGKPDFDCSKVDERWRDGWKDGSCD
Active calls of the source: *; ? = inconclusive; / = no result shown.

SMILES | PHOSPHO1 block | HSF-1 act | HCV core dimer | HSF1 inhib | AI-2 QS mod | ALR inh
Cc1cc(C)n(C(=O)COc2ccccc2[N+](=O)[O-])n1 | 18.9 | 0.4 | -1.5 | 1.0 | 15.4 | 2.5
Cc1sc2ncnc(SCC(=O)NC(=O)NCc3ccco3)c2c1C | 15.6 | 18.7 | 50.3* | 8.8 | 10.2 | 5.6
O=C(O)c1cc(S(=O)(=O)Nc2ccc3oc(=O)sc3c2)ccc1O | 63.2* | 19.2 | -10.0 | -3.7 | 32.9 | 10.7
Cc1cccc(N2CCN(C(=O)CSc3ccsc3[N+](=O)[O-])CC2C)c1 (configuration not stated) | 17.4 | 20.1 | 57.0* | -2.8 | 36.2 | 53.4
O=C(Nc1cccc(O)c1)c1ccc(S(=O)(=O)N2CCCCCC2)cc1 | / | 74.9* | / | 36.3 | 32.5 | /
c1ccc(-c2noc(-c3ccncc3)n2)nc1 | 4.6 | 7.0 | 0.1 | 0.5 | 18.5 | -2.3
Cc1cc(C)c(C(=O)N2CCCC(Nc3ccc(F)cc3)C2)o1 (configuration not stated) | 14.6 | -11.1 | -8.2 | -1.7 | / | 98.8*
Cc1cc(N)n(-c2nc3ccccc3s2)n1 | -7.9 | -24.6 | -2.3 | ? | -4.4 | 98.8*
COc1cc(C)c(S(=O)(=O)N2CCCC2)cc1C(C)C | 15.3 | -1.7 | 1.6 | -3.3 | 12.2 | 0.5
COc1ccc(S(=O)(=O)N(C)c2ccc(C(=O)NCc3ccncc3)cc2)cc1 | 41.4 | 14.1 | 6.1 | -2.5 | -4.8 | -0.9
Nc1c(C(=O)c2ccccc2)oc2ccc(Br)cc12 | 12.7 | 62.6* | -7.1 | 28.8 | 1.4 | -1.3
CC(C)[C@H](NC(=O)[C@@H]1Cc2ccccc2CN1C(=O)OC(C)(C)C)C(=O)NCC1CCCO1 (some centres not stated) | 32.4 | 13.8 | 0.8 | 0.7 | 3.4 | -2.7
COc1ccccc1CN1CC(C(=O)NCCn2ccc(C)n2)CCC1=O (configuration not stated) | -11.4 | 10.9 | -5.1 | -4.7 | 23.3 | /
Cc1ccccc1-c1nc(CS(=O)(=O)CC(=O)NC2CCCC2)c(C)o1 | 59.8 | -2.0 | -16.5 | 15.0 | 0.7 | -11.3
COc1ccccc1N1CCN(C(=O)CCNS(=O)(=O)c2cc(Br)cnc2N)CC1 | 38.5 | 0.3 | -4.3 | -1.1 | 0.7 | 98.5*
CCCCNC1c2ccccc2C(=O)N1Cc1ccccc1 (configuration not stated) | 29.1 | 17.6 | -4.3 | -0.3 | 9.0 | 0.6
COC(=O)/C=C1\N/C(=N\c2nc(C)cc(C)n2)N(c2ccc(C)cc2)C1=O | -19.4 | 3.5 | -5.8 | -3.9 | 27.7 | /
COc1cccc(CNC(=O)CCN2C(=O)[C@@H]3Cc4ccccc4CN3C2=O)c1 | 27.3 | -2.2 | -14.6 | -4.0 | 13.6 | -3.8
NNc1nc2c(-c3ccc(F)cc3)nnn2c2ccccc12 | -4.9 | 34.3 | -2.6 | 42.7 | 34.0 | 21.2
CC(C)c1nnc(NC(=O)C2CCN(C(=O)c3ccco3)CC2)s1 | 26.5 | -70.8 | 6.8 | -64.0* | 14.4 | -12.6
CC(=O)c1ccc(NC(=O)CCCC(=O)c2ccccc2)cc1 | 11.4 | 1.7 | 1.5 | 1.2 | 3.6 | 6.9
Cc1ccccc1NC(=O)CCC(=O)N/N=C/c1cc([N+](=O)[O-])ccc1O | 2.3 | -29.6 | -5.7 | -21.3 | -109.4* | 4.4
O=C(CSc1ncnc2sc3c(c12)CCC3)NCC1CCCO1 (configuration not stated) | 24.0 | -11.3 | -3.3 | 3.8 | -7.2 | -3.4
CC(=Nc1ccccc1)C1=C(O)CSC1=O | -60.0 | -1.9 | -2.0 | -7.9 | 21.1 | -16.6
O=C(CN1C(=O)c2ccccc2S1(=O)=O)c1ccc(F)cc1 | 23.6 | -43.2 | -2.0 | -36.8 | 18.5 | /
SMILES | PHOSPHO1 block | HSF-1 act | HCV core dimer | HSF1 inhib | AI-2 QS mod | ALR inh
CCCOc1ccc(CNC(=O)Cc2cccs2)cc1 | 26.5 | 30.2 | -3.7 | 10.8 | 21.7 | 9.4
COc1cccc(CNc2ccc([N+](=O)[O-])c(NCC(=O)O)n2)c1 | 37.8 | -0.8 | -4.2 | -3.9 | 21.7 | -6.8
COc1ccc(-n2ncc3c(N4CCCCC4)ncnc32)cc1 | -14.7 | -83.5 | 6.5 | -81.0* | 4.5 | 8.5
CC(=O)N1c2ccc(S(=O)(=O)N3CCCC3C(=O)NCc3ccccc3Cl)cc2CC1C (configuration not stated) | -3.5 | 10.1 | 2.7 | 2.3 | 36.7 | -5.7
Fc1ccccc1NC(=S)N(CCN1CCCCC1)Cc1ccco1 | -0.4 | 7.1 | -0.4 | 9.9 | -4.8 | -6.3
CCOC(=O)c1cc(-c2ccc(OC(F)F)cc2)nc2c1c(=O)[nH]c(=O)n2C | -6.2 | -3.3 | 18.3 | -0.9 | 20.5 | -9.6
Oc1cccc2ccc(Nc3ccccn3)nc12 | -6.7 | -51.7 | -11.9 | ? | -86.3* | ?
O=C(O)CCSc1nc2ccc(Br)cc2[nH]1 | 66.3* | 4.7 | -9.9 | -4.8 | -3.5 | -5.3
CC(C)(C)c1ccc(C(=O)Nc2ccc([N+](=O)[O-])cn2)cc1 | -5.1 | 54.0* | -0.2 | 37.5 | 2.6 | -15.7
COc1ccc(-c2cc(C(=O)Nc3ccccc3O)c3ccccc3n2)cc1OC | 41.1 | 70.9* | -0.4 | 43.5 | 17.9 | 37.2
CCOC(=O)c1sc(NC(=O)CCSC)nc1C | 6.6 | -3.0 | -0.4 | 1.7 | 35.7 | 42.1
O=C(c1ccco1)N1CCN(c2ccc(Cl)c(Cl)c2)CC1 | / | 99.0* | 1.8 | 58.3 | -10.8 | 7.5
COc1cccc2sc(N)nc12 | / | / | / | / | / | -41.6
Cc1c(CN2CCN(CC(C)C)C(CCO)C2)[nH]c2ccc(Cl)cc12 (configuration not stated) | 14.1 | 1.2 | 2.7 | 9.8 | 3.8 | /
O=C(O)/C=C/C(=O)Nc1ccc(O)cc1 | 37.7 | 5.3 | 1.0 | -1.1 | 16.8 | 98.1*
O=C(Cn1ccccc1=S)c1ccc(Cl)c(Cl)c1 | / | 11.5 | 0.3 | 1.0 | 30.4 | 24.0
COc1ccc(NC(=S)NNc2ccc(C(=O)O)cc2)cc1 | -31.6 | 30.9 | -4.9 | -0.9 | 8.9 | 5.5
COc1ccc(N2CCN(Cc3nc(Cc4cccc(F)c4)no3)C(C)C2)cc1 (configuration not stated) | 15.2 | 11.0 | -2.0 | -4.7 | 26.7 | 98.4*
O=C(CNC(=O)c1cccs1)OCc1ccc(Cl)cc1 | 49.4 | 12.5 | 6.3 | 13.7 | -79.1* | -14.7
CC1CC(C)CN(S(=O)(=O)c2ccc(C(=O)Nc3nnc(-c4cccs4)o3)cc2)C1 (configuration not stated) | 6.0 | -23.1 | 16.6 | -9.7 | 76.1 | 72.3
O=C(CCc1nnc(CCCCc2ccccc2)o1)NCCc1cccnc1 | 44.0 | 13.4 | 0.6 | 3.4 | 23.4 | -29.6
COc1ccccc1NC(=O)COC(=O)c1ccc([N+](=O)[O-])s1 | 4.5 | -2.8 | -5.5 | -6.2 | -87.0* | /
CCOC(=O)C1=C(c2ccccc2)NC(=O)NC1c1cc(Cl)c(O)c(OC)c1 (configuration not stated) | -15.2 | -27.7 | -0.3 | -7.2 | 16.5 | 28.0
CC(C)CCNC(=O)c1ccc2c(SCC(=O)O)c3c(nc2c1)CCC3 | 32.1 | -88.8 | 3.1 | -85.9* | 34.4 | -12.6
CCOC(=O)/C(=C\c1cccc(O)c1)c1nc2sc(C)c(C)c2c(=O)[nH]1 | 4.6 | 160.8* | -1.4 | 114.2 | -3.6 | 97.5*

Screening results from PubChem.
